This is a sample that favours compounds with a hit; in the whole collection about 1.6% have one here.
eIF4E 4G PPI = eIF4E/eIF4G interaction inhibition in translation initiation. P63073+Q04637. TR-FRET eIF4E-eIF4GI(517-606) binding, 2 h. inhibition, % at 21.7 µM. hit rate 0.37% among 220,000. AID 782;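 active = inhibition above about 30%, limit read from the data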;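 also: 0% = full FRET control wells and 100% = background wells lacking eIF4GI fragment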
p47phox inh = p47phox (human) inhibition | p47phox/p22phox peptide binding, fluorescence polarization, 2 h | AID 1274 | P14598 | hit rate 0.53% among 220,000 | inhibition, % at 24.7 µM;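 active = inhibition above about 30%, limit read from the data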;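 also: 0% = p47phox with labelled peptide and 100% = labelled peptide alone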
Target sequence (P14598 whole entry, looked up): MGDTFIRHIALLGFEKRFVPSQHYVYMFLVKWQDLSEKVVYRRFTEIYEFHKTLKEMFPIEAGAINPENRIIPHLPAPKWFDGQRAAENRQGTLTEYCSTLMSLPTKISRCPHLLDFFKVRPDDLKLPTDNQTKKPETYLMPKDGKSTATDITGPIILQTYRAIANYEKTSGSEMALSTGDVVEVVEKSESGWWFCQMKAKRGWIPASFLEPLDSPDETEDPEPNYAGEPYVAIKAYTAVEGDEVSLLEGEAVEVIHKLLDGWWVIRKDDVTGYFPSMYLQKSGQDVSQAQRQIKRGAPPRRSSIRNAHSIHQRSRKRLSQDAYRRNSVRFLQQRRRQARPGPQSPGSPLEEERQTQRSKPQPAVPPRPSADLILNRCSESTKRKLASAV
14-3-3 Bad PPI = disrupts binding of bovine 14-3-3 zeta to phospho-Bad peptide; TR-FRET 14-3-3zeta/Dy647-pBad peptide displacement, 1 h; inhibition, % at 21.7 µM; hit rate 0.71% among 220,000; AID 781;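 active = inhibition above about 70%, limit read from the data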;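 also: 0% = full 14-3-3 plus peptide FRET controls and 100% = background without 14-3-3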
UBC9 SUMO inh = blocks human SUMOylation mediated by UBC9 | P63279 | HTRF SUMOylation assay, SAE1/SAE2 + UBC9, in vitro | inhibition, % at 35 µM | hit rate 0.36% among 290,000 | AID 2006; in the data active = inhibition above about 50%, passing the limit was not always enough
Target sequence (P63279 whole entry, looked up): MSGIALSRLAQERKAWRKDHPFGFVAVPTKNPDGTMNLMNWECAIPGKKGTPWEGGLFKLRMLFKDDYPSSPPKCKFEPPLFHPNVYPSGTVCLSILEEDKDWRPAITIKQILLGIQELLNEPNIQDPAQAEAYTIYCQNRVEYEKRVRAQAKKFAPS
TbMetRS inhib = blocks T. brucei methionyl-tRNA synthetase activity. purified T. brucei MetRS, ATP depletion, Kinase-Glo luminescence. inhibition, % at 11.9 µM. hit rate 0.4% among 360,000. AID 624268;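 active = inhibition above a per-plate cutoff of the control wells' mean inhibition plus 3 SD, cut at about 5.5% in these data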;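 also: 0% = DMSO wells median and 100% = median of wells with control inhibitor compound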
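Test system: purified T. brucei MetRS enzyme. Also added: ATP, methionine and E. coli bulk tRNA substrates. Compound: 11.9 µM single point. Schedule: 15 min enzyme-compound preincubation, 2 h reaction, 10 min detection, 25 °C. Signal: luciferase luminescence of residual ATP, Kinase-Glo. Evaluation: percent inhibition versus plate control medians. Controls: DMSO wells, low control.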
p97 ATPase inh = human p97 ATPase inhibition; recombinant p97 ATPase, Kinase-Glo ATP luminescence, 3 h; inhibition, % at 8 µM; P55072; hit rate 0.42% among 220,000;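 also: 0% = DMSO vehicle and 100% = wells lacking enzyme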
TbMetRS confirm = confirmation of Trypanosoma brucei MetRS inhibitors; shares compounds with TbMetRS inhib; T. brucei MetRS enzyme, luminescence (ATP depletion); inhibition, % at 11.9 µM; hit rate 93% among 1,400; in the data active = inhibition above about 7%
Jurkat cytotox = kills Jurkat cells in T. brucei MetRS counterscreen; Jurkat cells viability, ATP luminescence; inhibition, % at 8.3 µM; shares compounds with TbMetRS inhib; hit rate 12% among 1,400; AID 624413;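 also: 0% = vehicle and 100% = reference inhibitor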
Tb MetRS inh FP = T. brucei MetRS inhibition, orthogonal assay. purified T. brucei MetRS, fluorescence polarization. shares compounds with TbMetRS inhib. hit rate 44% among 1,400. inhibition, % at 11.9 µM; in the data active = inhibition above about 17%;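 also: 0% = vehicle wells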
Numbers without * were called inactive; . = no result given; ! = a repeat was not active. Rule as the data show it, unless noted: active = inhibition above about 15%; inactive = the rest.

SMILES	eIF4E 4G PPI	p47phox inh	14-3-3 Bad PPI	UBC9 SUMO inh	TbMetRS inhib	p97 ATPase inh	TbMetRS confirm	Jurkat cytotox	Tb MetRS inh FP
COc1ccc(-c2nnc(SC(C(=O)c3c[nH]c4ccccc34)c3ccccc3)n2N)cc1OC (centres undefined)	-4	-47	-21	-21	16*	1	28*	3	18*
O=C(NNC(=O)c1cc2ccccc2[nH]1)OCc1ccccc1	.	.	.	.	13*	.	46*	-12	19*
O=C(O)c1ccc(S(=O)(=O)/N=C2\C=C(Nc3ccccc3F)C(=O)c3ccccc32)cc1	.	.	.	92*	9.2*	.	15*	91*	6
O=C(Cn1c(NCCO)nc2ccccc21)c1ccc([N+](=O)[O-])cc1	.	.	.	0	20*	.	3	6	7
C=CCN1C(=O)c2ccc(C(=O)OCC(=O)N3CCN(c4ccccc4)CC3)cc2C1=O	.	.	.	.	0	.	.	.	.
Cc1ccc(S(=O)(=O)C(C#N)c2nc3ccccc3nc2N2CCN(C)CC2)cc1 (centres undefined)	3	-6	-2	38	0	1	.	.	.
COC(=O)[C@@]12C[C@@H](CC(=O)NCCC(C)C)C(=O)N(Cc3cccc4ccccc34)C1=CCC(C)(C)C2	.	.	.	.	-1	.	.	.	.
Cc1nnc(Nc2ccc(C(=O)O)cc2)[nH]c1=O	2	3	-1	-2	6.8*	1	14*	0	3
CCOC(=O)C(/C=C(\C#N)C(=O)OCC)=C(/N)N1CCN(c2ccc(OC)cc2)CC1	1	-6	-4	18	22*	2	43*	3	13
Cn1ccc2c(/C=C/c3ccc(F)cc3)cc3c(c21)C1CCC3O1 (centres undefined)	.	.	.	.	-1	.	.	.	.
O=C(O)c1cccc(-n2c(O)c(C=C3N=c4ccccc4=N3)sc2=S)c1	-3	-26	-7	13	18*	7	41*	-3	14
CCOc1ccc(S(=O)(=O)Nc2cc(Cl)ccc2O)cc1	9	-8	0	-20	16*	-4	33*	10	11
COc1ccc(C(=O)N(C)[C@H]2C[C@H]3c4[nH]c5ccccc5c4CCN3C(=O)[C@H]2CO)cc1	.	.	.	.	44*	.	62*	-4	26*
O=Cc1cn(CC(=O)N2CCOCC2)c2ccccc12	1	4	1	16	0	-3	.	.	.
CCOC(=O)C1CCN(Cc2ccc(OCc3ccccc3)cc2)CC1	.	.	.	-6	0	.	.	.	.
O=S(=O)(Nc1nccs1)c1ccc(NCc2cc(Br)cc(Br)c2O)cc1	0	-23	-3	-4	36*	10	68*	-9	24*
CC(C)CN1C(=O)CSCC1(C)C(=O)NC(C)C (centres undefined)	.	.	.	.	-1	.	.	.	.
COc1cc2[nH]c3c(Cl)ncnc3c2cc1OC	3	8	-1	7	0	7	.	.	.
CC(C)Oc1ccc(S(=O)(=O)N2CCOCC2)cc1NC(=O)C1=NN(c2ccccc2)C(=O)CC1	.	.	.	.	0	.	.	.	.
Cc1ccc2nc(CCc3nc4ccc(C)cc4[nH]3)[nH]c2c1	.	.	.	2	6.4*	.	11*	3	5
Clc1ccc(Cn2ncc3c(N4CCN(c5ccccc5)CC4)ncnc32)cc1	.	.	.	.	1	.	.	.	.
CCC(CC)C(=O)OCC(=O)Nc1cccc([N+](=O)[O-])c1	4	-5	-4	3	0	2	.	.	.
Cc1ccc(S(=O)(=O)N(C)C[C@H]2OCc3cn(nn3)CCCC(=O)N([C@H](C)CO)C[C@@H]2C)cc1	.	.	.	.	-1	.	.	.	.
COc1ccccc1NS(=O)(=O)c1cccc(NC(=O)Nc2cccc(Cl)c2)c1	11	-56	14	-48	31*	5	41*	7	72*
C=CCNC(=S)NNC(=O)COc1ccc(Br)cc1	-9	-6	-6	-19	1	4	.	.	.
SMILES	eIF4E 4G PPI	p47phox inh	14-3-3 Bad PPI	UBC9 SUMO inh	TbMetRS inhib	p97 ATPase inh	TbMetRS confirm	Jurkat cytotox	Tb MetRS inh FP
O=C(O)c1ccc(Nc2nc3ccc(Cl)cc3[nH]2)cc1	.	.	.	19	11*	.	44*	-3	14
Cc1cccc(C)c1N1CCN(C(c2cc3ccccc3o2)c2nnnn2C(C)(C)C)CC1 (centres undefined)	.	.	.	.	-1	.	.	.	.
C#CCN1C(=O)C(O)(CC(=O)c2ccc3c(c2)OCCO3)c2ccccc21 (centres undefined)	-2	-4	6	21	0	1	.	.	.
Cc1ccc(NC(=O)CS(=O)CC(=O)Nc2ccc3c(c2)OCO3)cc1Cl (centres undefined)	.	-8	.	26	9.8*	-1	12*	-2	12
O=C1CCC(=O)N1OCCCOc1ccc(Br)cc1Cl	1	-4	0	13	7.0*	-2	15*	-1	33*
COc1ccccc1Cc1c(C(C)(C)C)nc2c3ccccc3ccn12	.	.	.	.	-1	.	.	.	.
CCOc1cc(/C=C2\SC(=S)N(NS(=O)(=O)c3ccc(C)cc3)C2=O)ccc1O	.	.	.	.	5.8*	.	11*	-4	32*
Cc1ccc(NC(=O)C(C)c2cccc(C(=O)c3ccccc3)c2)cc1O (centres undefined)	-4	-20	-1	-21	84*	4	99*	33*	78*
Fc1cccc(CSc2nc3ncc(Cl)cc3[nH]2)c1	4	-14	5	0	6.4*	6	7.3*	5	0
O=C(NCc1nc2ccccc2[nH]1)C1=C[C@H](c2ccc3c(c2)OCO3)C[C@H](OCCCCO)O1	-4	4	0	0	69*	-1	89*	-3	76*
Cc1ccc2nc(-c3ccccc3N)[nH]c2c1	2	2	4	34	-5	-25	.	.	.
COc1cc2nc(Nc3cccc(F)c3)nc(N)c2cc1OC	.	.	.	-14	9.1*	.	29*	12	25*
OCCCNc1ncnc2c1[nH]c1ccccc12	5	-6	2	18	22*	10	39*	3	23*
Cc1ccc(NC(=O)CN2CC(C)SC2=NC2CCCCC2)cc1 (centres undefined)	1	-1	34	-6	12*!	2	25*	4	6
Cc1ccc(CCS(=O)(=O)c2ccc(C(C)(C)C)cc2)cn1	.	.	.	-11	-1	.	.	.	.
CCN1C(=O)c2cccc3c(NC(=O)c4cccc(N5C(=O)CCC5=O)c4)ccc1c23	-4	2	16	15	0	-3	.	.	.

Screening data: PubChem BioAssay, several laboratories
